Results reported in ChEMBL document CHEMBL1130758, “alpha-substituted quisqualic acid analogs: new metabotropic glutamate receptor group II selective antagonists” (Bioorg Med Chem Lett, 1998).

Columns and labels:
[1] = molecular target: T1, Glutamate receptor ionotropic, kainate (Rattus norvegicus) (UniProt P22756+Q01812+P42260+P42264+Q63273); experiment: Antagonistic activity against Ionotropic glutamate receptor kainate was determined by the percentage of 45 [Ca2+] influx in cerebellar neurons at the concentration 100 uM; assay type: functional
In short: (§1)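 Rat cerebellar neurons (7-day-old pups, 8-9 days in culture) were given 45CaCl2 (1 µCi/mL) in Locke's buffer with 1 mM Mg2+, 50 µM kainate and 1 µM MK-801, for 15 min at room temperature. After three ice-cold washes and dissolution in 0.5 M NaOH, radioactivity and protein were measured. Results are % of net kainate-alone influx, mean ± S.E.M., n=6 from two preparations.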

[2] = molecular target: T2, Glutamate NMDA receptor (Rattus norvegicus) (UniProt P35439+Q00959+Q00960+Q00961+Q62645+Q8VHN2+Q9R1M7); experiment: Antagonistic activity against NMDA ionotropic glutamate receptor was determined by the percentage of 45 [Ca2+] influx in cerebellar neurons at the concentration 100 uM; assay type: functional
In short: (§2)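 Rat cerebellar neurons (7-day-old pups, 8-9 days in culture) were incubated for 15 min at room temperature in Mg2+-free Locke's buffer with 1 µCi/mL 45CaCl2, 100 µM NMDA, 1 µM glycine and 10 µM NBQX. Cells were washed three times with ice-cold buffer and dissolved in 0.5 M NaOH to count radioactivity and protein. Results are % of net agonist-alone influx, mean ± S.E.M. of six measurements from two culture preparations.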

[3] = molecular target: Metabotropic glutamate receptor 6 (Rattus norvegicus, UniProt P35349); experiment: Antagonistic activity against rat (mGluR) metabotropic glutamate receptor 6 stably expressed in chinese hamster ovary (CHO) cells; assay type: functional, cell-based
Sequence of Metabotropic glutamate receptor 6 (P35349 whole entry): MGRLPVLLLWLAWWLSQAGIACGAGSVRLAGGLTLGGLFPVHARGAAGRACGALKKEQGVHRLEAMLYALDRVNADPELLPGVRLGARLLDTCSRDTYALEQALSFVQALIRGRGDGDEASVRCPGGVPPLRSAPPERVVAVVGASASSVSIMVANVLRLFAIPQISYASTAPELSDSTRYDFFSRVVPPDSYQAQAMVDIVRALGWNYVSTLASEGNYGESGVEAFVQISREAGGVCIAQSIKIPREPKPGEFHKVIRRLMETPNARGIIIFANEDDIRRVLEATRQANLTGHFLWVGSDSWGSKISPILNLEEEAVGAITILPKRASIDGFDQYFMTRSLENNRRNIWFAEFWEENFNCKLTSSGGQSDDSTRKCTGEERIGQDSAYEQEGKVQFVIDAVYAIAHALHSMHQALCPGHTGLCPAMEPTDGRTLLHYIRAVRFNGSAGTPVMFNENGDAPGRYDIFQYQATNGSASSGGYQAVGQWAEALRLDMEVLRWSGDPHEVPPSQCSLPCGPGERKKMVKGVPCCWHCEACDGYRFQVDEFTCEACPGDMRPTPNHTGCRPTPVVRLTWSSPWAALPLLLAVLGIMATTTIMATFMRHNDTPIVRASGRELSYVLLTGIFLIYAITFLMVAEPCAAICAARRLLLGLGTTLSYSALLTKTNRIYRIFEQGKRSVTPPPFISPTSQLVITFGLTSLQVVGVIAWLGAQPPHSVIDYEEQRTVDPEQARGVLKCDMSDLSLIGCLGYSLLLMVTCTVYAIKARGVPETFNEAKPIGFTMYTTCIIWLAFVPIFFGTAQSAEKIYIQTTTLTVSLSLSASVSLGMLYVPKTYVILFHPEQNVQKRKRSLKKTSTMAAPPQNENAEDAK

[4] = molecular target: T2, Glutamate NMDA receptor (Rattus norvegicus); experiment: Antagonistic activity against NMDA ionotropic glutamate receptor was determined by the percentage of 45 [Ca2+] influx in cerebellar neurons at the concentration 1 mM; assay type: functional; in short: as §2
[5] = molecular target: T3, Glutamate receptor ionotropic, AMPA (Rattus norvegicus) (UniProt P19491+P19492+P19493+P19490); experiment: Antagonistic activity against Ionotropic glutamate receptor AMPA was determined by the percentage of 45 [Ca2+] influx in cerebellar neurons at the concentration 1 mM; assay type: functional
In short: (§3)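 Cerebellar neurons cultured from 7-day-old rats (used at 8-9 days) had 45Ca2+ influx (1 µCi/mL) measured over 15 min at room temperature in Locke's buffer with 1 mM Mg2+, 30 µM AMPA, 10 µM cyclothiazide and 1 µM MK-801. Cells were washed three times ice-cold, dissolved in NaOH and counted, normalized to protein. Results are % of net AMPA-alone influx, mean ± S.E.M., six measurements from two preparations.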

[6] = molecular target: T3, Glutamate receptor ionotropic, AMPA (Rattus norvegicus); experiment: Antagonistic activity against Ionotropic glutamate receptor AMPA was determined by the percentage of 45 [Ca2+] influx in cerebellar neurons at the concentration 100 uM; assay type: functional; in short: as §3
[7] = molecular target: Metabotropic glutamate receptor 4 (Rattus norvegicus, UniProt P31423); experiment: Antagonistic activity against rat (mGluR) metabotropic glutamate receptor 4a stably expressed in chinese hamster ovary (CHO) cells; assay type: functional, cell-based
Sequence of Metabotropic glutamate receptor 4 (P31423 whole entry): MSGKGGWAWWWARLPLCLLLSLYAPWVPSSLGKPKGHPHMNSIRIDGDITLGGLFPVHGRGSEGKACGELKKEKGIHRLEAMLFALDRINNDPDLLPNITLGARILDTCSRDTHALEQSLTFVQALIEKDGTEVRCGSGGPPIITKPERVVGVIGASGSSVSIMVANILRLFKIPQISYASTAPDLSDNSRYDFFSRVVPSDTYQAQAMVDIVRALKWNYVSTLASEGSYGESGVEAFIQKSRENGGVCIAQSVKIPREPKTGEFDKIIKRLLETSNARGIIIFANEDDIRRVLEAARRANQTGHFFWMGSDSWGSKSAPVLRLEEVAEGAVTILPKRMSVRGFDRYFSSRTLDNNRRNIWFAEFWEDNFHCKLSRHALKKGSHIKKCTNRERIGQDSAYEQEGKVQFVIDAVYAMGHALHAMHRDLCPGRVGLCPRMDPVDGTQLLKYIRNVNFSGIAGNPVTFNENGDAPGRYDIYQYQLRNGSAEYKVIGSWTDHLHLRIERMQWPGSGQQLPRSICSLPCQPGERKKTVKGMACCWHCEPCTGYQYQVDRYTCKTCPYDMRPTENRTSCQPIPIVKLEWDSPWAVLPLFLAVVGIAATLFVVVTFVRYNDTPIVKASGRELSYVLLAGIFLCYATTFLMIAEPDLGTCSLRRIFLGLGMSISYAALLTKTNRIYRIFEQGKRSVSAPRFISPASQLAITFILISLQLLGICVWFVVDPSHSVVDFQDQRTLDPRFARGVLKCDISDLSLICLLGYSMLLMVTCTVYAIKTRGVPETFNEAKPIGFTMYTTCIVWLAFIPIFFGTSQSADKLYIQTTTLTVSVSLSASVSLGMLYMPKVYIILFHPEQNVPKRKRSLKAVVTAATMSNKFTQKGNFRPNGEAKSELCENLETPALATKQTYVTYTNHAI

[8] = molecular target: Metabotropic glutamate receptor 1 (Rattus norvegicus, UniProt P23385); experiment: Antagonistic activity against rat (mGluR) metabotropic glutamate receptor 1a stably expressed in chinese hamster ovary (CHO) cells; assay type: functional, cell-based
Sequence of Metabotropic glutamate receptor 1 (P23385 whole entry): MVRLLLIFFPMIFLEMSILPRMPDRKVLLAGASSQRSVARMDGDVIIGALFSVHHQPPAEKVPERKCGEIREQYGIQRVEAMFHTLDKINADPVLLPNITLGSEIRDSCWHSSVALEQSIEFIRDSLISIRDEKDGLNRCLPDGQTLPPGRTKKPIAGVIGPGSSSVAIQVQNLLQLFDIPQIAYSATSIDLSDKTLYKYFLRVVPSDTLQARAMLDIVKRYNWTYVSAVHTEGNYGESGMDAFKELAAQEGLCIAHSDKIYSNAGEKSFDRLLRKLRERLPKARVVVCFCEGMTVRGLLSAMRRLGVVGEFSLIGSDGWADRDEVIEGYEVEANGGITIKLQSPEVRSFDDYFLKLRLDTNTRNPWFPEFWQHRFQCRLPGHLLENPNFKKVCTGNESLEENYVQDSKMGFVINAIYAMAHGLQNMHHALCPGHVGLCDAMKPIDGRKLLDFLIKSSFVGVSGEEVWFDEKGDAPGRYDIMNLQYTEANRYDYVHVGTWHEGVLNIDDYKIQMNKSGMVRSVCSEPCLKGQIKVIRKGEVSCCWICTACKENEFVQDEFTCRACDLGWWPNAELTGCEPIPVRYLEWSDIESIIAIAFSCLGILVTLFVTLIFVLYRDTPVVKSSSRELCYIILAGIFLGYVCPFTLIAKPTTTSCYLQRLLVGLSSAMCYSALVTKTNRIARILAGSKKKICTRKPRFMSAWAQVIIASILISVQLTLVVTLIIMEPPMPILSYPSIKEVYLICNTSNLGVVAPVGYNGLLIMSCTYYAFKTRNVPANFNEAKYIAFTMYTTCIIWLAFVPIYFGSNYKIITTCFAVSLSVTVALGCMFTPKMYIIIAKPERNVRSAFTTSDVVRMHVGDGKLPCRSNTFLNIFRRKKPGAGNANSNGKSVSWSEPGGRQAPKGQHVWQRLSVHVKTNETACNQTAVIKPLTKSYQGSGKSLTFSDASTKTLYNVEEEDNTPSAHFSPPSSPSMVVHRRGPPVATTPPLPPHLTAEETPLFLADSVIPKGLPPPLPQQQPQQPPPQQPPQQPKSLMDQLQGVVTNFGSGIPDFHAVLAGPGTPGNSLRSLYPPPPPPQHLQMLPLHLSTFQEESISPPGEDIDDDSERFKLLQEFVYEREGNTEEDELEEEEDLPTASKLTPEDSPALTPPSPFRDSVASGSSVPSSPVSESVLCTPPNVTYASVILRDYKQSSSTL
In short: (§4)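 CHO cells expressing the receptor were labelled overnight with myo-[3H]inositol in glutamine-free medium. They were then exposed to compounds for 30 min at 37 °C in Locke's buffer (HEPES, pH 7.4) with 20 mM LiCl. Inositol phosphates were extracted for 10 min with 0.1 M HCl and separated by anion-exchange chromatography.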

[9] = molecular target: T1, Glutamate receptor ionotropic, kainate (Rattus norvegicus); experiment: Antagonistic activity against Ionotropic glutamate receptor kainate was determined by the percentage of 45 [Ca2+] influx in cerebellar neurons at the concentration 1 mM; assay type: functional; in short: as §1
[10] = molecular target: Metabotropic glutamate receptor 5 (Rattus norvegicus, UniProt P31424); experiment: Antagonistic activity against rat (mGluR) metabotropic glutamate receptor 5a stably expressed in chinese hamster ovary (CHO) cells; assay type: functional, cell-based; in short: as §4
Sequence of Metabotropic glutamate receptor 5 (P31424 whole entry): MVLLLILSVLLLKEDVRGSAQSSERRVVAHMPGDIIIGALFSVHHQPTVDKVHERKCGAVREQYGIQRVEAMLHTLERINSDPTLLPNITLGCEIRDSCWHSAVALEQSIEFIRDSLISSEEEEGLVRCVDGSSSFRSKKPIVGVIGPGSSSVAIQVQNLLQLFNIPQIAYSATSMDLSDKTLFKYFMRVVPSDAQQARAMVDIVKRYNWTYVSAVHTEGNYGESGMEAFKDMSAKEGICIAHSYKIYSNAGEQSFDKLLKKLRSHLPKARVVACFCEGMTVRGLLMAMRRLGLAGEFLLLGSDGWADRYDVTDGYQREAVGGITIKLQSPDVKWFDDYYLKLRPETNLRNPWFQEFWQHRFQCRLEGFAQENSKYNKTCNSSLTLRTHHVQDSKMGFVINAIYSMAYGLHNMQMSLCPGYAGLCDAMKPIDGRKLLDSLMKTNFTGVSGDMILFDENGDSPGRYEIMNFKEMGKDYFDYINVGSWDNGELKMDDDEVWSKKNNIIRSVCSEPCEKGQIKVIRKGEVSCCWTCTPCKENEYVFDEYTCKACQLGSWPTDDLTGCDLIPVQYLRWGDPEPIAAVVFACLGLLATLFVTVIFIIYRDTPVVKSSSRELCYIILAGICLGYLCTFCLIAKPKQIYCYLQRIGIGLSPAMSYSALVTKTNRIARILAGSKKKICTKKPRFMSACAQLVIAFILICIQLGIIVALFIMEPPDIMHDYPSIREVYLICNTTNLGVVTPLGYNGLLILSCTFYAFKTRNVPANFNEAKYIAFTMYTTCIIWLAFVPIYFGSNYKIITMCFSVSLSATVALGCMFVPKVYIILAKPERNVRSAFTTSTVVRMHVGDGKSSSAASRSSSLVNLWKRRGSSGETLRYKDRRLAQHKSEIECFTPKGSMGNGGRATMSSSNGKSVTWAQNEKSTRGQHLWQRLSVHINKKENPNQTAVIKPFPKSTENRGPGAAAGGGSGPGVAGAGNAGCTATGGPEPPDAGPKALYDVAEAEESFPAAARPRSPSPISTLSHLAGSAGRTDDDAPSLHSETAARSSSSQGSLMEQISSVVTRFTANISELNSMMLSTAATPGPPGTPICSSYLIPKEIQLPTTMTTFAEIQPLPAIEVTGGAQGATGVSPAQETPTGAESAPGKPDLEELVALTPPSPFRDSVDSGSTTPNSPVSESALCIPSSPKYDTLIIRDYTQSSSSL

Row | Structure (SMILES) | KA effect [1] | NMDA effect [2] | EC50 [3] | NMDA effect [4] | AMPA effect [5] | AMPA effect [6] | EC50 [7] | EC50 [8] | KA effect [9] | EC50 [10]
1 | C[C@](N)(Cn1oc(=O)[nH]c1=O)C(=O)O | 71% | 105% | > 1 mM | 30% | 89% | 98% | > 1 mM | ~500 µM | 75% | ~1000 µM
2 | N[C@@](Cc1ccccc1)(Cn1oc(=O)[nH]c1=O)C(=O)O | 97% | 84% | > 1 mM | 52% | 103% | 113% | > 1 mM | ~300 µM | 105% | ~300 µM
